Compound activity (PubChem BioAssay)
An excerpt weighted towards active compounds, which were near 4.1% of everything screened.
MEKK3 PB1 HTS: raises or lowers MEK5 binding to the human MEKK3 PB1 domain | Q99759 | bead-based flow cytometry, Alexa488-MEK5 binding to MEKK3; actives lie on both sides; 0 = blocked by unlabeled MEK5, 100 = vehicle | binding response (% of control), % at 10 µM | 290,000 tested, 1.4% active;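 active = binding response more than 3 SD above or below the average of its plate-row segment, actives on both sides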;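 note: Alexa488 bead fluorescence after subtracting the streptavidin-only scavenger bead signal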
Target sequence (Q99759 whole entry, looked up, the tested form may be a part): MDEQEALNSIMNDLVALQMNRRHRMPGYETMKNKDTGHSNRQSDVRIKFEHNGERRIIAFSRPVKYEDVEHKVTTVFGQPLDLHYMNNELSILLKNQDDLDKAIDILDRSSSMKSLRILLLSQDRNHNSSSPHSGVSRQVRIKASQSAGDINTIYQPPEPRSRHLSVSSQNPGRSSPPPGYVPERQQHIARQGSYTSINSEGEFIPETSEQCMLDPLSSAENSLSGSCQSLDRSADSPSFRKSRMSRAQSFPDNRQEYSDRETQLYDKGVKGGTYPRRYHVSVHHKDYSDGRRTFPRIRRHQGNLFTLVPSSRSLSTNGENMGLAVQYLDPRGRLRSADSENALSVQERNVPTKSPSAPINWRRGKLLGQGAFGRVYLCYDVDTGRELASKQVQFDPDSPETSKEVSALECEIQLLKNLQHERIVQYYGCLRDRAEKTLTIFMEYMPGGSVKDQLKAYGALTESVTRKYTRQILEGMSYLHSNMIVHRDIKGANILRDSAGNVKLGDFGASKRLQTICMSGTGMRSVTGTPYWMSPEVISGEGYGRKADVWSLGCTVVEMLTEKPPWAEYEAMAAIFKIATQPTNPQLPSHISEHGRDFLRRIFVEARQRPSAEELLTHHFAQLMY
HCV NS3 hel inh: HCV NS3 helicase inhibition; 290,000 tested, 0.56% active; inhibition, % at 10.9 µM; NS3 helicase DNA unwinding, Cy5 molecular beacon fluorescence;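 active = inhibition above the mean of all tested compounds plus 3 SD, set per campaign, cut at about 35% in these data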
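System: Hepatitis C virus NS3 helicase domain fragment enzyme | Reagent: Annealed dual-labelled DNA beacon duplex, ATP-started | Compound dosing: 10.9 µM single point, 0.8% DMSO | Incubation: 1 h reaction at 25 °C, ATP-initiated | Technique: Cy5 fluorescence | Evaluation: Percent inhibition from t60/t0 fluorescence ratio | Benchmarks: Low DMSO, high thioflavine S at 110 µM | Replication: Singlicate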
MEKK2 mut-MEK5: signal of MEK5 binding to mutant human MEKK2 PB1 domain | bead flow cytometry, Alexa488-MEK5 binding to MEKK2 mutant | percent response, % at 10 µM | 290,000 tested, 0.35% active; in the data active = percent response above about 24%, passing the limit was not always enough
DNA FID counter: counter-screen for HCV NS3 helicase inhibitors: DNA intercalator displacement; 290,000 tested, 0.17% active; inhibition, % at 7.9 µM; DNA fluorescent intercalator displacement, fluorescence; in the data active = inhibition above about 37%;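 note: higher means more ethidium bromide displaced from hairpin DNA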
T cruzi repl: blocks replication of Trypanosoma cruzi | T. cruzi beta-gal in NIH3T3, luminescence, 90 h | inhibition, % (concentration not given with the values) | AID 1885 | 300,000 tested, 1.4% active;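 active = mean inhibition across valid replicates above about 55%, limit read from the data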;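 note: signal also drops with host cell toxicity which is not excluded here; higher percent means less beta-gal luminescence so fewer parasites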
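Test system: β-gal T. cruzi (Tulahuen C4) inside NIH/3T3 cells / Quantity: 5,000 cells/well / Measured by: luminescence from GalScreen with 0.05% NP40, read after 60 min / Medium: DMEM plus 2% FBS / Measure: parasite load inhibition, % / Reagent: Tulahuen C4 trypomastigotes, 5000/well / Schedule: co-culture of at least 90 h after 3 h attachment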
MEKK2wt PB1 HTS: raises or lowers MEK5 binding to wildtype human MEKK2 PB1 domain; AID 1531; 290,000 tested, 1.1% active; Q9Y2U5; bead flow cytometry, Alexa488-MEK5 binding to MEKK2 WT; actives lie on both sides; binding response (% of control), % at 10 µM; in the data active = binding response below about 67% or above about 130%
MEKK2wt confirm: raises or lowers MEK5 binding to wildtype human MEKK2, retest. 5,900 tested, 2.4% active. shares compounds with MEKK3 PB1 HTS. binding response (% of control), % at 10 µM. bead flow cytometry, Alexa488-MEK5 binding to MEKK2 WT; actives lie on both sides; in the data active = binding response below about 16% or above about 210%; inactive = in between
MEKK2mut confirm: signal of MEK5 binding to mutant human MEKK2, retest; bead flow cytometry, Alexa488-MEK5 binding to MEKK2 mutant; shares compounds with MEKK3 PB1 HTS; percent response, % at 10 µM; 5,900 tested, 2% active; in the data active = percent response mostly above about 71%, no sharp cut-off; inactive = mostly below about 38%;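 note: higher means compound restores mutant binding toward wildtype level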
MEKK3 confirm: MEKK3-MEK5 PB1 inhibition, single concentration confirmation. bead flow cytometry, Alexa488-MEK5 binding to MEKK3; hits give low values. binding response (% of control), % at 10 µM. shares compounds with MEKK3 PB1 HTS. 5,900 tested, 1.8% active;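 active = binding response below 72% of control, or above a set upper limit, though filed actives all read lower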;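 note: lower values mean stronger disruption of MEK5 binding to MEKK3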
Hits are given with their value; n = inactive; x = no result shown; [ ] = remark or other dose.

SMILES	MEKK3 PB1 HTS	HCV NS3 hel inh	MEKK2 mut-MEK5	DNA FID counter	T cruzi repl	MEKK2wt PB1 HTS	MEKK2wt confirm	MEKK2mut confirm	MEKK3 confirm
N=C1/C(=C\c2coc3ccccc3c2=O)C(=O)N=C2SC(c3ccncc3)=NN12	70.0[inhibitor]	n	n	n	n	n	n	n	n
CN(/N=C/C=C/c1ccccc1)C1=NS(=O)(=O)c2ccccc21	134	n	n	n	n	n	n	n	n
O=C(CC1C(=O)NCCN1CC1CCCCC1)NCc1ccc(Cl)cc1 (stereo not drawn)	n	n	n	n	n	147	n	n	n
OCCN1CCN(CCCN2c3ccccc3Sc3ccc(Cl)cc32)CC1	n	n	n	n	n	160	n	n	n
O=C(Nc1ccccc1C(=O)O)c1ccc(Cl)c(S(=O)(=O)N2CCOCC2)c1	n	n	n	n	n	n	x	x	x
COc1ccc(C(C)C)cc1S(=O)(=O)N1CCN(C)CC1	133	n	n	n	n	n	n	n	n
CCOc1cc(C)c(Cl)cc1S(=O)(=O)NCc1ccc2c(c1)OCO2	81[inhibitor]	n	n	n	n	n	n	n	n
CCOc1ccccc1OCCCC(=O)Nc1sccc1C(N)=O	151	n	n	n	n	n	n	n	n
O=C(NS(=O)(=O)Oc1ccc(Cl)cc1)OC[C@@H]1CCCN2CCCC[C@H]12	149	n	n	n	n	n	n	n	n
COc1ccccc1CNCC(O)(c1ccc(Cl)cc1)c1ccc(Cl)cc1	n	n	n	n	n	163	n	n	n
Cc1nc(C)c(C(=O)NCc2ccc(Cl)cc2)o1	76[inhibitor]	n	n	n	n	n	n	n	n
CC(C)N1CCN(Cc2cn[nH]c2C2CCCCC2)CC1CCO (stereo not drawn)	n	n	n	n	n	n	x	x	x
CCN(C(=O)COC(=O)c1cc(=O)[nH]c2ccccc12)C1CCS(=O)(=O)C1 (stereo not drawn)	37[inhibitor]	n	n	n	n	37[inhibitor]	n	n	n
O=c1[nH]c(C2CCN(S(=O)(=O)c3ccccc3C(F)(F)F)CC2)nc2c1nnn2Cc1cccc(F)c1	n	n	n	n	n	n	x	x	x
COC(=O)c1ccnc(/C=N/O)c1	80[inhibitor]	n	n	n	n	n	n	n	n
Oc1ccc(C=Nc2ccc(N3CCOCC3)cc2)c(O)c1	x	n	x	n	n	x	x	x	x
CCOC(=O)N1CCN(S(=O)(=O)c2ccc(C(=O)N(CCN(C)C)c3nc4c(C)cccc4s3)cc2)CC1	n	n	n	n	n	n	x	x	x
CCOC(=O)Nc1cc(Br)c2c(c1)OCCO2	0.0[inhibitor]	n	n	n	n	-4.0[inhibitor]	n	n	n
NC(=O)CC(NC(=O)c1ccc(Br)cc1)c1ccc(N2CCCCCC2)c([N+](=O)[O-])c1 (stereo not drawn)	n	n	n	n	n	n	x	x	x
Cc1[nH]c2ccccc2c1/C=N/NC(=S)NC(C)C	n	n	144	n	n	18	n	n	n
O=c1c2cc(Cl)ccc2oc2nc3n(c(=O)c12)CCCS3	74.0[inhibitor]	n	n	n	n	n	n	n	n
COCC(=O)N1CCC(Oc2ccc(C(=O)N(C)CCCC3CCCC3)cc2)CC1	n	n	n	n	n	n	x	x	x
CSc1nc2ccccc2n1CC(=O)Nc1c(C)cccc1C	49[inhibitor]	n	n	n	n	n	n	n	n
